Laboratory results reported in ChEMBL document CHEMBL2169816, “Noncyclam tetraamines inhibit CXC chemokine receptor type 4 and target glioma-initiating cells” (J Med Chem, 2012).
Activity calls are given as the source filed them. The rule behind the calls is not given here.

Columns and labels:
[1] = biological target: T1, C-X-C chemokine receptor type 4 (Homo sapiens, UniProt P61073); conditions: GBM2, 0.1 uM
CD44null [2] = assay: Effect on human GBM2 cell differentiation assessed as increase in CD44null cells after 7 days by flow cytometric analysis; assay type: functional, cell-based
Summary of the method: (§1)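 Patient-derived GBM neurospheres were treated with 1 μM inhibitor for 7 days, then dissociated and blocked 15 min with 10 μg/mL human IgG. Staining was FITC anti-CD44 or IgG2b isotype, 20 min on ice in the dark, then PBS wash and propidium iodide to exclude dying cells. Flow cytometry gave CD44 null fraction and CD44 low/CD44 null ratio.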

[3] = biological target: T1, C-X-C chemokine receptor type 4; conditions: GBM2, 0.1 uM; remark: listed apart in the source
[4] = biological target: T1, C-X-C chemokine receptor type 4; conditions: GBM2, 1 uM
CD44null [5] = assay: Effect on human GBM1 cell differentiation assessed as increase in CD44null cells after 7 days by flow cytometric analysis; assay type: functional, cell-based
Summary of the method: as §1

[6] = biological target: T1, C-X-C chemokine receptor type 4; conditions: GBM2, 1 uM; remark: listed apart in the source
[7] = biological target: Voltage-gated inwardly rectifying potassium channel KCNH2 (Homo sapiens, UniProt Q12809); assay: Inhibition of human ERG expressed in CHOK1 cells after 5 mins by whole-cell patch clamp assay; assay type: cell-based, CHO-K1
Chain of Voltage-gated inwardly rectifying potassium channel KCNH2 (Q12809 whole entry): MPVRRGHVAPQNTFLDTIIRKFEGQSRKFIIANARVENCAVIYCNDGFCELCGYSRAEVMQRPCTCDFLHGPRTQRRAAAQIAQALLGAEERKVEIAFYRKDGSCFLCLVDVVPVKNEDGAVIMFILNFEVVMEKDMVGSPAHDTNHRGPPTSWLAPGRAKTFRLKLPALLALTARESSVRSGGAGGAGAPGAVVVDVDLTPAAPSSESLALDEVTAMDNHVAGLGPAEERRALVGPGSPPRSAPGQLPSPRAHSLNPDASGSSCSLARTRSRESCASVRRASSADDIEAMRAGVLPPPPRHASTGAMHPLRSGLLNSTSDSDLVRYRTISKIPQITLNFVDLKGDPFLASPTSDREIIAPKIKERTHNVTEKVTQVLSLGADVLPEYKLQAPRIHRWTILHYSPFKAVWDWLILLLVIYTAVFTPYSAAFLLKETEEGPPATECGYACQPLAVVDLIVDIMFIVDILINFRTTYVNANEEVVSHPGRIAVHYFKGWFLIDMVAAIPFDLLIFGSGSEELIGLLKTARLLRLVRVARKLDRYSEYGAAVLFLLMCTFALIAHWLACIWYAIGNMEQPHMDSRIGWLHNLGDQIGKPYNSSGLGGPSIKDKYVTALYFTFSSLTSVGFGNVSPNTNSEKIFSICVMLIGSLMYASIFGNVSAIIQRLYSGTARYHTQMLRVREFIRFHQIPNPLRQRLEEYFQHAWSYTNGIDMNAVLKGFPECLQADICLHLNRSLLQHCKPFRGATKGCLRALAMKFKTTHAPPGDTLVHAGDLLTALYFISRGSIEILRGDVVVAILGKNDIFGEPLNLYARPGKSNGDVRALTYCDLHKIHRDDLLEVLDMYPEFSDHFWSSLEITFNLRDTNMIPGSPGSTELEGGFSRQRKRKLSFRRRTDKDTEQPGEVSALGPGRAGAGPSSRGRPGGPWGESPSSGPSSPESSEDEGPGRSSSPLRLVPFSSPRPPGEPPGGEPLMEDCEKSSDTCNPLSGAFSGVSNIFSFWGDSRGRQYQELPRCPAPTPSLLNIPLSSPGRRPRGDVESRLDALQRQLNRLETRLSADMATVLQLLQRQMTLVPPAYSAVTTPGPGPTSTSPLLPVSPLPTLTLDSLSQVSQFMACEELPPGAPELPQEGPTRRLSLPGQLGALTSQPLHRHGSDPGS

[8] = biological target: T1, C-X-C chemokine receptor type 4; assay: Antagonist activity at human recombinant CXCR4 expressed in CHO cells assessed as inhibition of SDF1a-induced electrical impedance by dielectric spectroscopic analysis; assay type: functional, cell-based
Summary of the method: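 CHO cells expressing recombinant human CXCR4. Antagonist mode: SDF-1a stimulant at 1 nM. Cellular impedance was read by cellular dielectric spectroscopy after incubation at 28 °C. Reference antagonist MIP-II was included. IC50 and KB were derived from concentration–response curves.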

[9] = system: Human immunodeficiency virus 1; assay: Antiviral activity against HIV1 infected in MT4 cells expressing CXCR4 assessed as inhibition of virus-induced cytopathic effect after 5 days; assay type: functional, organism-based
Summary of the method: (§2)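 MT-4 cells, infected or not with HIV-1, exposed to a range of compound concentrations and left to proliferate for 5 days. Viable cells were counted by MTT colorimetric read-out. EC50 comes from protection against virus-induced cytopathic effect and CC50 from viability of uninfected cells.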

[10] = (§3) Cytotoxicity against human MT4 cells expressing CXCR4 after 5 days by MTT assay; assay type: cell-based; conditions: MT4 cells expressing CXCR4
Summary of the method: as §2

[11] = Cytotoxicity against human GBM1 assessed as cell viability after 7 days by trypan blue staining method relative to control; conditions: GBM1 cells, read-out: Activity
Summary of the method: (§4)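 Dissociated neurospheres (acutase, 3 min) were counted and equal numbers seeded in triplicate per condition. Cells were treated or not with CXCR4 inhibitors (1 μM), with or without CXCL12. After 7 days cells were counted and viability expressed relative to untreated control.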

Mus musculus [12] = assay: Toxicity in Hsd:ICR(CD-1) mouse assessed as mortality at 2.5 mg/kg, iv after 1 min; assay type: organism-based; set-up: dose 2.5 mg/kg, route intravenous; conditions: in vivo
[13] = Cytotoxicity against human GBM1 assessed as cell viability after 7 days by trypan blue staining method in presence of CXCL12 relative to control; conditions: GBM1 cells, read-out: Activity
Summary of the method: as §4

[14] = biological target: T1, C-X-C chemokine receptor type 4; conditions: GBM2, 1 uM; remark: listed apart in the source
Mus musculus [15] = assay: (§5) Toxicity in iv dosed Hsd:ICR(CD-1) mouse measured up to 14 days; assay type: organism-based; conditions: in vivo, 336 h
Summary of the method: (§6)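 Single iv tail-vein injection in physiological saline (0.9% NaCl) to Hsd:ICR (CD-1) mice; groups of 4 (2 male, 2 female) at doses of 1, 2, 3, 3.5 and 4 mg/kg. Viability/mortality and clinical signs checked during first 30 min and at ~1, 2, 3, 5 h on day 1, then through days 2–15; 14-day observation; body weights recorded; necropsy of all animals.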

[16] = as §5; assay type: organism-based; conditions: Hsd:ICR(CD-1), in vivo
Summary of the method: as §6

Mus musculus [17] = assay: Toxicity in Hsd:ICR(CD-1) mouse assessed as mortality at 3 mg/kg, iv after 1 min; assay type: organism-based; set-up: dose 3 mg/kg, route intravenous; conditions: in vivo
Summary of the method: as §6

[18] = biological target: T1, C-X-C chemokine receptor type 4; conditions: GBM2, 0.1 uM; remark: listed apart in the source
[19] = biological target: T1, C-X-C chemokine receptor type 4; conditions: GBM2, 1 uM; remark: listed apart in the source
[20] = biological target: T1, C-X-C chemokine receptor type 4; conditions: GBM2, 1 uM; remark: listed apart in the source
MT4 = assay: as §3; assay type: cell-based; conditions: mt4, 120 h, 120 h
Summary of the method: as §2

GBM1 [21] = assay: Effect on human GBM1 cell differentiation xenografted in NOD-SCID mouse assessed as decrease in tumor number incubated for 7 days prior to xenografting measured after 40 days by MRI scanning analysis relative to control; assay type: functional, cell-based
Summary of the method: (§7)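 GBM1 neurospheres were pretreated in culture for 7 days, then dissociated, counted and checked for viability by trypan blue. 100.000 live cells were stereotactically injected into the right corpus striatum of 9-week-old NOD-SCID mice. At 40 days, contrast MRI (gadolinium-DTPA 0.25 mmol/kg ip) covered the whole brain and tumor volume was quantified.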

GBM1 [22] = assay: Effect on human GBM1 cell differentiation xenografted in NOD-SCID mouse assessed as decrease in tumor size incubated for 7 days prior to xenografting measured after 40 days by MRI scanning analysis relative to control; assay type: functional, cell-based
Summary of the method: as §7

Mus musculus [23] = assay: Toxicity in Hsd:ICR(CD-1) mouse assessed as mortality at 2 mg/kg, iv after 1 min; assay type: organism-based; set-up: dose 2 mg/kg, route intravenous; conditions: in vivo
Summary of the method: as §6

[24] = biological target: T1, C-X-C chemokine receptor type 4; conditions: GBM2, 1 uM; remark: listed apart in the source
hERG (KCNH2) = hERG (KCNH2) (Homo sapiens, UniProt Q12809); assay: Inhibition of human ERG expressed in CHOK1 cells at 10 uM after 5 mins by whole-cell patch clamp assay; assay type: cell-based; conditions: CHO-K1 cells expressing human ERG
Chain of hERG (KCNH2) (Q12809 whole entry): as above
Summary of the method: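 hERG-expressing CHO-K1 cells were tested by automated whole-cell patch-clamp, measuring inhibition of tail current. Compound was applied cumulatively at 0.1, 1 and 10 μM, 5 min each at room temperature. E-4031 served as reference.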

[25] = Human immunodeficiency virus 1, MT4, 120 h

T1 sequence (P61073 whole entry): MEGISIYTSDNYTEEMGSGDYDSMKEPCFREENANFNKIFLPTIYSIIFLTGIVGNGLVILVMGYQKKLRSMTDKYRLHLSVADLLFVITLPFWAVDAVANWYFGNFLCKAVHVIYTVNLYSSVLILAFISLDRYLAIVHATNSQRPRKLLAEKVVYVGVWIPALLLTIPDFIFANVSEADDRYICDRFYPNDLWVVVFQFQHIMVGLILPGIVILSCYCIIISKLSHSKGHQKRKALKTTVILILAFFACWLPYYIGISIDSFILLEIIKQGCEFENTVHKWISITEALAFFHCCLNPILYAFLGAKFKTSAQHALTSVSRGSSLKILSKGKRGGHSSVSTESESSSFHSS

| Compound | inhibition [1] | Activity (CD44null [2]) | inhibition [3] | inhibition [4] | Activity (CD44null [5]) | inhibition [6] | IC50 [8] [nM] | EC50 [9, 25] [nM] | CC50 at 120 h [10] [nM] | viability at 168 h [11] [%] | viability at 168 h [13] [%] | MLC (Mus musculus [15]) [mg/kg] | MTD at 336 h [16] [mg/kg] | further results |
| --- | --- | --- | --- | --- | --- | --- | --- | --- | --- | --- | --- | --- | --- | --- |
| C[C@@H]1CCCCN1CCCNCc1ccc(CNCCCN2CCCC[C@H]2C)cc1 [listing 1 of 2 here] | inactive | Active | inactive | inactive | Active | inactive |  |  |  |  |  |  |  |  |
| C[C@@H]1CCCCN1CCCNCc1ccc(CNCCCN2CCCC[C@H]2C)cc1.Cl |  |  |  |  |  |  | 350 | 125 | > 44000 | > 80 | > 80 |  |  | IC50 [7]: > 100000 nM; Activity (Mus musculus [12]): Toxic |
| C[C@@H]1CCCCN1CCCNCc1ccc(CNCCCN2CCCC[C@@H]2C)cc1.Cl (mixture of isomers) | inactive | Active | inactive | Active | Active | Active | 790 | 139 | 26000 | > 80 | > 80 | 3 | 2.5 | inhibition [14]: inactive; IC50 [7]: > 100000 nM; Activity (Mus musculus [17]): Toxic; inhibition [18]: inactive; inhibition [19]: Active; inhibition [20]: Active |
| C[C@@H]1CCCCN1CCCNCc1ccc(CNCCCN2CCCC[C@H]2C)cc1 [listing 2 of 2 here] |  |  |  |  |  |  |  |  |  |  |  | 2.5 | 2 |  |
| CC1CCCCN1CCCNCc1ccc(CNCCCN2CCCCC2C)cc1 (mixture of isomers; 11) [listing 1 of 2 here] |  |  |  |  |  |  |  |  |  |  |  |  |  | EC50 ([9]; mt4): 130 nM; CC50 (MT4; read-out: CC50): > 44000 nM |
| CC1CCCCN1CCCNCc1ccc(CNCCCN2CCCCC2C)cc1 (mixture of isomers; 11) [listing 2 of 2 here] |  | Active |  |  | Active |  |  |  |  |  |  |  |  | Activity (GBM1 [21]): Active; Activity (GBM1 [22]): Active |
| C[C@H]1CCCCN1CCCNCc1ccc(CNCCCN2CCCC[C@@H]2C)cc1.Cl | inactive | Active | inactive | inactive | Active | inactive | 1100 | 137 | > 44000 | > 80 | > 80 | 2 | 1.5 | Activity (Mus musculus [23]): Toxic; inhibition [24]: Active; inhibition at 5 min, 10 µM (hERG (KCNH2)): < 25% |
| CC1CCCCN1CCCNCc1ccc(CNCCCN2CCCCC2C)cc1 (mixture of isomers; 1) |  |  |  |  |  |  |  |  |  |  |  |  |  | EC50 ([9]; mt4): 19 nM; CC50 (MT4): > 25 µg/mL |
